# Results from ChEMBL document CHEMBL3997810, “A Novel Potent Anticancer Compound Optimized from a Natural Oridonin Scaffold Induces Apoptosis and Cell Cycle Arrest through the Mitochondrial Pathway” (J Med Chem, 2017).
# Activity calls are given as the source filed them. The rule behind the calls is not given here.
# Key:
# MCF7 [1] = test: Induction of ROS generation in human MCF7 cells at 1 uM after 36 hrs in presence of ROS scavenger NAC by DCF-DA staining based flow cytometry; assay type: functional, cell-based
# Outline: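 MCF-7 cells exposed to 0–1 μM compound for 36 h, with DMSO as control; one arm pre-incubated with 2.5 mM NAC. Cells then loaded with DCF-DA at 37 °C for 15 min, harvested and resuspended in PBS. Fraction of DCF-positive cells measured by flow cytometry at Ex 480/Em 525 nm.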
# MCF7 [2] = test: Antiproliferative activity against human MCF7 cells after 72 hrs by MTT assay; assay type: functional, cell-based; conditions: MCF7, 72 h
# Outline: (§1)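 MGC-803 and MCF-7 cells grown in DMEM (MCF-7 with 1× NEAA); Bel-7402 and K562 grown in RPMI 1640; all media with 10% FBS. Cells seeded at 3500/well, pre-incubated 24 h, then exposed to compounds in fresh medium (DMSO ≤0.25%) for 72 h at 37 °C. MTT read-out at 570 nm. Quadruplicate wells, repeated three times; means ± SD (n = 3).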
# K562 = test: Antiproliferative activity against human K562 cells after 72 hrs by MTT assay; assay type: functional, cell-based; conditions: K562, 72 h; outline: as §1
# KB 3-1 = test: Antiproliferative activity against human KB-3-1 cells after 48 hrs by MTT assay; assay type: functional, cell-based; conditions: KB 3-1, 48 h
# Outline: (§2)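 Colorimetric MTT assay. KB-3-1, NCI-H460 and Bel-7404 cells were seeded at 4000 cells/well; resistant KB/CP4, NCI-H460/MX20 and Bel-7404/CP20 were seeded at 7000 cells/well. Cells were pre-incubated 24 h at 37 °C, 5% CO2, then exposed to a compound concentration series for 48 h with DMSO ≤0.25%. Absorbance read at 570 nm. Quadruplicate wells, three repeats; means ± SD.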
# [3] = Antiproliferative activity against human NCI-H460/MX20 cells after 48 hrs by MTT assay; assay type: functional, cell-based; conditions: NCI-H460/MX20, 48 h; outline: as §2
# MCF7 [4] = test: Cell cycle arrest in human MCF7 cells assessed as accumulation at S phase at 0.25 uM after 48 hrs by propidium iodide staining based flow cytometry (reference value: 37.18%); assay type: functional
# Outline: (§3)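 MCF-7 cells, 5 × 10^4 per well, seeded overnight, then exposed to 0.125–1 μM compound, or DMSO, for 48 h. Ethanol-fixed (70%, −20 °C, 12 h) and stained with PI/RNase at 37 °C for 30 min. Phase distribution determined by flow cytometry.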
# MCF7 [5] = test: Cell cycle arrest in human MCF7 cells assessed as accumulation at G2/M phase at 0.5 uM after 48 hrs by propidium iodide staining based flow cytometry (reference value: 13.05%); assay type: functional; outline: as §3
# MCF7 [6] = test: Cell cycle arrest in human MCF7 cells assessed as accumulation at S phase at 0.5 uM after 48 hrs by propidium iodide staining based flow cytometry (reference value: 37.18%); assay type: functional; outline: as §3
# MCF7 [7] = test: Cell cycle arrest in human MCF7 cells assessed as accumulation at G1 phase at 1 uM after 48 hrs by propidium iodide staining based flow cytometry (reference value: 49.77%); assay type: functional; outline: as §3
# MCF7 [8] = test: Cell cycle arrest in human MCF7 cells assessed as accumulation at G2/M phase at 1 uM after 48 hrs by propidium iodide staining based flow cytometry (reference value: 13.05%); assay type: functional; outline: as §3
# Bel-7402 [9] = test: Cell cycle arrest in human Bel7402 cells assessed as accumulation at G1 phase at 0.5 uM after 48 hrs by propidium iodide staining based flow cytometry (reference value: 34.61%); assay type: functional
# Bel-7402 [10] = test: Cell cycle arrest in human Bel7402 cells assessed as accumulation at G2/M phase at 2 uM after 48 hrs by propidium iodide staining based flow cytometry (reference value: 56.61%); assay type: functional
# Bel-7402 [11] = test: Cell cycle arrest in human Bel7402 cells assessed as accumulation at G1 phase at 4 uM after 48 hrs by propidium iodide staining based flow cytometry (reference value: 34.61%); assay type: functional
# Bel-7402 [12] = test: Cell cycle arrest in human Bel7402 cells assessed as accumulation at S phase at 4 uM after 48 hrs by propidium iodide staining based flow cytometry (reference value: 8.78%); assay type: functional
# MCF7 [13] = test: Downregulation of CyclinB protein expression in human MCF7 cells after 48 hrs by Western blot method; assay type: functional, cell-based
# Outline: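 MCF-7 cells exposed to 0–1 μM compound for 48 h, then lysed on ice. Lysate (20 μg protein) run on 8–12% SDS-PAGE and transferred to PVDF. Probed overnight at 4 °C with primary antibodies, then fluorescent secondaries. Band densities normalized to β-actin. Mean ± SD of three independent experiments.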
# MCF7 [14] = test: Cytotoxicity against human MCF7 cells at 10 to 50 uM after 24 hrs by LDH assay; assay type: functional, cell-based
# Outline: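 Membrane integrity assay on MCF-7 and Bel-7402 cells seeded at ~5 × 10^3 per well for 24 h, then given compounds at 10, 20 or 50 μM. Culture medium collected and assayed with CytoTox-ONE LDH reagent for 10 min, followed by stop solution. Fluorescence read at Ex 560/Em 590 nm. Expressed as percentage of unstimulated cells.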
# MCF7 [15] = test: Induction of apoptosis in human MCF7 cells assessed as live cells at 0.125 uM after 24 hrs by Annexin-V FITC/propidium iodide staining based flow cytometry (reference value: 97%); assay type: functional
# MCF7 [16] = test: Induction of apoptosis in human MCF7 cells assessed as early apoptotic cells at 0.25 uM after 24 hrs by Annexin-V FITC/propidium iodide staining based flow cytometry (reference value: 2.65%); assay type: functional
# MCF7 [17] = test: Induction of apoptosis in human MCF7 cells assessed as early apoptotic cells at 0.5 uM after 24 hrs by Annexin-V FITC/propidium iodide staining based flow cytometry (reference value: 2.65%); assay type: functional
# MCF7 [18] = test: Induction of apoptosis in human MCF7 cells assessed as live cells at 1 uM after 24 hrs by Annexin-V FITC/propidium iodide staining based flow cytometry (reference value: 97%); assay type: functional
# MCF7 [19] = test: Induction of apoptosis in human MCF7 cells assessed as early apoptotic cells at 1 uM after 24 hrs by Annexin-V FITC/propidium iodide staining based flow cytometry (reference value: 2.65%); assay type: functional
# MCF7 [20] = test: Induction of mitochondrial membrane potential depolarization in human MCF7 cells after 36 hrs by JC1 staining based fluorescence microscopic method; assay type: functional, cell-based
# Outline: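 MCF-7 cells were treated with 0, 0.25, 0.5 or 1 μM for 36 h and loaded with 10 μg/mL JC-1 for 30 min at 37 °C, then washed in PBS. Monomers were read at ex 490/em 535 nm and aggregates at ex 525/em 600 nm, by plate reader or fluorescence microscopy. The red/green ratio came from 10,000 cells per group, in triplicate, mean ± SD.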
# Mus musculus = test: Toxicity in Balb/c nude mouse xenografted with human MCF7 cells assessed as morphological changes in spleen at 20 mg/kg/day, iv for 4 weeks by hematoxylin and eosin staining based microscopic method; assay type: organism-based; conditions: in vivo, 672 h
# Outline: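 Male BALB/c nude mice aged six weeks received 1 × 10^6 MCF-7 cells subcutaneously in the right flank. After 7 d they were randomized and dosed 20 mg/kg iv once daily in 10% DMF/2% poloxamer/88% saline; saline control. Heart, liver, spleen, lung and kidney were fixed in 4% paraformaldehyde, paraffin-embedded, sectioned at 5 μm, H&E stained and examined microscopically.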
smiles,measurement,setting,value
C=C1C(=O)[C@]23[C@H](OC(=O)/C=C/c4ccccc4)[C@H]1CC[C@H]2[C@]12C=CCC(C)(C)[C@H]1[C@H](O)[C@]3(O)OC2,Activity,MCF7 [1],inactive
same,IC50,MCF7 [2],80 nM
same,IC50,K562,290 nM
same,IC50,KB 3-1,5700 nM
same,IC50,[3],13600 nM
same,Activity,MCF7 [4],33.9%
same,Activity,MCF7 [5],24.23%
same,Activity,MCF7 [6],31.9%
same,Activity,MCF7 [7],35.75%
same,Activity,MCF7 [8],34.23%
same,Activity,Bel-7402 [9],34.56%
same,Activity,Bel-7402 [10],58.07%
same,Activity,Bel-7402 [11],27.44%
same,Activity,Bel-7402 [12],9.55%
same,Activity,MCF7 [13],Dose-dependent effect
same,Activity,MCF7 [14],inactive
same,Activity,MCF7 [15],84.9%
same,Activity,MCF7 [16],8.29%
same,Activity,MCF7 [17],13.3%
same,Activity,MCF7 [18],31.2%
same,Activity,MCF7 [19],22.4%
same,Activity,MCF7 [20],Dose-dependent effect
same,Activity,Mus musculus,Non-Toxic
